Drawing on ChEMBL document CHEMBL1132814, “N-1 substituted pyrimidin-4-ones: novel, orally active inhibitors of lipoprotein-associated phospholipase A2” (Bioorg Med Chem Lett, 2000), this text covers inhibition and IC50 for 42 compounds.

The target in one test is T1, Platelet-activating factor acetylhydrolase (Homo sapiens) (UniProt Q13093).
T1 sequence (whole entry): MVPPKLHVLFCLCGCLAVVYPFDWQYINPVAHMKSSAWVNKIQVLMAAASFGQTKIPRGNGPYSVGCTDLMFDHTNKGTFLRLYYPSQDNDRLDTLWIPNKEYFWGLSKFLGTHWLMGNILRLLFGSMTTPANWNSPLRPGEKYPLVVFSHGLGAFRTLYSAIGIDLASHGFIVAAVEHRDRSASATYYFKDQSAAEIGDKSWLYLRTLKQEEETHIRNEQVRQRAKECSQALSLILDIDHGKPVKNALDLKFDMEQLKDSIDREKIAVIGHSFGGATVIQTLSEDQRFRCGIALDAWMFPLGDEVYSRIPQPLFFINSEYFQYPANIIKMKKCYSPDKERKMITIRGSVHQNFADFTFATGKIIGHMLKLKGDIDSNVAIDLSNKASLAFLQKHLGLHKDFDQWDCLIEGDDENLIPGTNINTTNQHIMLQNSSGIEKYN
As to the kind of experiment: Inhibition of Lipoprotein associated phospholipase A2 in human plasma at 100 nM. It counts as cell-free. The procedure, abridged:
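Whole plasma (human, or WHHL rabbit) mixed with compound in DMSO at a single concentration and preincubated 10 min at 37 °C before enzyme assay. Reaction ran 60 s in human plasma and 15 s in rabbit plasma, then stopped with CHCl3/MeOH (2:1). Released [3H]acetate was read by scintillation counting of the aqueous layer after chloroform extraction.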
`O=c1nc(SCc2ccc(F)cc2)n(Cc2ccco2)cc1Cc1cncnc1`: the inhibition turned out to be 26%.

Turning to `Cn1cc(Cc2cncnc2)c(=O)nc1SCc1ccc(F)cc1`, the inhibition was 28%.

On to `O=c1nc(SCc2ccc(F)cc2)n(CCc2ccccc2)cc1Cc1cncnc1`, for which the inhibition was determined as 27%.

The next test addresses T2, Platelet-activating factor acetylhydrolase (Homo sapiens, UniProt Q13093).
T2 sequence (Q13093 whole entry): T1 sequence (whole entry)
Nature of the test: Inhibition of isolated human lipoprotein associated phospholipase A2.
Compound `CCCCCCc1ccc(CCn2cc(Cc3cncnc3)c(=O)nc2SCc2ccc(F)cc2)cc1` came in with an IC50 of 12 nM.

The compound `O=c1nc(SCc2ccccc2)n(CCCc2ccccc2)cc1Cc1cncnc1` returned an IC50 of 300 nM.

Compound `O=C(CCCCCCCSc1nc(=O)c(Cc2cncnc2)cn1Cc1ccccc1)c1ccc(Cl)cc1` gave an IC50 of 36 nM.

On to `O=C(Cn1cc(Cc2cncnc2)c(=O)nc1SCc1ccc(F)cc1)NCCCCCCc1ccc(F)cc1`, for which the IC50 amounted to 2 nM.

`O=C(CCCCCCCSc1nc(=O)c(Cc2cncnc2)cn1Cc1ccco1)c1ccc(Cl)cc1` came in with an IC50 of 16 nM.

Turning to `CCCCNC(=O)CCCCCn1cc(Cc2cncnc2)c(=O)nc1SCc1ccc(F)cc1`, the IC50 was found to be 260 nM.

For the compound `O=C(CCCCCCCSc1nc(=O)c(Cc2cncnc2)cn1CCc1ccccc1)c1ccc(Cl)cc1`, it took 34 nM to reach half-maximal inhibition (IC50).

`CCCCCCCCCCCn1cc(Cc2cncnc2)c(=O)nc1SCc1ccc(F)cc1` gave an IC50 of 19 nM.

Turning to `O=C(CCCCCCCSc1nc(=O)c(Cc2cncnc2)cn1Cc1cccs1)c1ccc(Cl)cc1`, the IC50 is 11 nM.

Consider `O=c1nc(SCc2ccccc2)n(CCc2cccs2)cc1Cc1cncnc1`, for which inhibition was half-maximal at 350 nM (IC50).

In turn, `O=c1nc(SCc2cccc(Cl)c2)n(Cc2ccco2)cc1Cc1cncnc1` returned an IC50 of 960 nM.

For `O=c1nc(SCc2ccccc2)n(CCc2ccccc2)cc1Cc1cncnc1`, 210 nM corresponded to half-maximal inhibition (IC50).

Regarding `CCCCCCCNC(=O)NCCn1cc(Cc2cncnc2)c(=O)nc1SCc1ccc(F)cc1`, the IC50 is 70 nM.

The compound `Cn1cc(Cc2cncnc2)c(=O)nc1SCc1ccccc1` gave an IC50 of 660 nM.

In the case of `O=c1nc(SCc2ccc(F)c(F)c2)n(CCc2ccccc2)cc1Cc1cncnc1`, the IC50 is 110 nM.

In the case of `COCCn1cc(Cc2cncnc2)c(=O)nc1SCCCCCCCC(=O)c1ccc(Cl)cc1`, the IC50 is 110 nM.

`COCCn1cc(Cc2cncnc2)c(=O)nc1SCc1ccccc1` had a half-maximal inhibitory concentration (IC50) of 1200 nM.

In turn, `CCCCCCCC(=O)NCCn1cc(Cc2cncnc2)c(=O)nc1SCc1ccc(F)cc1` yielded an IC50 of 140 nM.

`O=c1nc(SCc2ccc(F)cc2)n(CCc2cccs2)cc1Cc1cncnc1` had an IC50 of 250 nM.

Regarding `O=c1nc(SCc2cccc(F)c2)n(Cc2ccco2)cc1Cc1cncnc1`, the IC50 turned out to be 250 nM.

`CCCCCCCN(C)C(=O)CCCn1cc(Cc2cncnc2)c(=O)nc1SCc1ccc(F)cc1` had an IC50 of 3 nM.

Turning to `CCCCCCCNC(=O)Cn1cc(Cc2cncnc2)c(=O)nc1SCc1ccc(F)cc1`, half-maximal inhibition (IC50) was put at 19 nM.

Take `CCCCCCCCN(C)C(=O)Cn1cc(Cc2cncnc2)c(=O)nc1SCc1ccc(F)cc1`: the IC50 amounted to 15 nM.

`CCCCCCCC/C=C/CCCCCCCCNC(=O)Cn1cc(Cc2cncnc2)c(=O)nc1SCc1ccc(F)cc1`: the IC50 was determined as 2 nM.

Take `CCCCCCCCCCCCCCCCCCNC(=O)CCCn1cc(Cc2cncnc2)c(=O)nc1SCc1ccc(F)cc1`: half-maximal inhibition (IC50) was put at 4 nM.

`O=c1nc(SCc2ccc(F)cc2)n(Cc2ccco2)cc1Cc1cncnc1` gave an IC50 of 300 nM.

Regarding `Cn1cc(Cc2cncnc2)c(=O)nc1SCc1ccc(F)cc1`, half-maximal inhibition (IC50) was put at 285 nM.

As for `O=c1nc(SCc2ccccc2)n(Cc2ccccc2)cc1Cc1cncnc1`, half-maximal inhibition (IC50) was put at 450 nM.

As for `O=c1nc(SCc2ccc(F)c(F)c2)n(Cc2ccco2)cc1Cc1cncnc1`, the IC50 is 235 nM.

As to `CCn1cc(Cc2cncnc2)c(=O)nc1SCCCCCCCC(=O)c1ccc(Cl)cc1`, the IC50 came out at 39 nM.

With `O=c1nc(SCc2ccccc2F)n(Cc2ccco2)cc1Cc1cncnc1`, the IC50 was 450 nM.

For the compound `Cn1cc(Cc2cncnc2)c(=O)nc1SCCCCCCCC(=O)c1ccc(Cl)cc1`, the IC50 is 19 nM.

With `O=c1nc(SCc2ccc(Cl)cc2)n(Cc2ccco2)cc1Cc1cncnc1`, the IC50 was found to be 1400 nM.

Turning to `CCCCCCCCC=CCCCCCCCCNC(=O)CCCn1cc(Cc2cncnc2)c(=O)nc1SCc1ccc(F)cc1`, the IC50 amounted to 0.4 nM.

In the case of `CCCCCCCCNC(=O)Cn1cc(Cc2cncnc2)c(=O)nc1SCc1ccc(F)cc1`, 7 nM corresponded to half-maximal inhibition (IC50).

As for `CCCCCCCCC=CCCCCCCCCNC(=O)Cn1cc(Cc2cncnc2)c(=O)nc1SCc1ccc(F)cc1`, it took 1 nM to reach half-maximal inhibition (IC50).

In turn, `O=c1nc(SCc2ccc(F)cc2)n(CCc2ccccc2)cc1Cc1cncnc1` displayed an IC50 of 200 nM.

Compound `CCCCCCCC/C=C/CCCCCCCCNC(=O)CCCn1cc(Cc2cncnc2)c(=O)nc1SCc1ccc(F)cc1` had an IC50 of 0.7 nM.

`O=C(CCCCCCCSc1nc(=O)c(Cc2cncnc2)cn1CCCc1ccccc1)c1ccc(Cl)cc1` showed a 50% inhibitory concentration (IC50) of 90 nM.

In turn, `CCCCCCCCCCNC(=O)CCCn1cc(Cc2cncnc2)c(=O)nc1SCc1ccc(F)cc1` registered an IC50 of 0.1 nM.

Compound `O=c1nc(SCc2ccc(F)cc2)n(CCCCCCCCCc2ccccc2)cc1Cc1cncnc1` yielded an IC50 of 25 nM.

For the compound `O=c1nc(SCc2ccccc2)n(Cc2cccs2)cc1Cc1cncnc1`, the IC50 stood at 210 nM.

As usually defined, the inhibition is the share of the control response that was lost under treatment. A lower inhibition goes with little suppression. In general, IC50 refers to the concentration that inhibits the measured activity by half. Low readings indicate inhibition by little substance, high ones a need for much substance.
